Data set [1] addresses Voltage-gated inwardly rectifying potassium channel KCNH2 (Homo sapiens, UniProt Q12809). Briefly: Inhibition of human ERG.
For data set [2], the target named is T1, Orexin receptor type 2 (Homo sapiens, UniProt O43614).
T1 sequence (O43614 whole entry): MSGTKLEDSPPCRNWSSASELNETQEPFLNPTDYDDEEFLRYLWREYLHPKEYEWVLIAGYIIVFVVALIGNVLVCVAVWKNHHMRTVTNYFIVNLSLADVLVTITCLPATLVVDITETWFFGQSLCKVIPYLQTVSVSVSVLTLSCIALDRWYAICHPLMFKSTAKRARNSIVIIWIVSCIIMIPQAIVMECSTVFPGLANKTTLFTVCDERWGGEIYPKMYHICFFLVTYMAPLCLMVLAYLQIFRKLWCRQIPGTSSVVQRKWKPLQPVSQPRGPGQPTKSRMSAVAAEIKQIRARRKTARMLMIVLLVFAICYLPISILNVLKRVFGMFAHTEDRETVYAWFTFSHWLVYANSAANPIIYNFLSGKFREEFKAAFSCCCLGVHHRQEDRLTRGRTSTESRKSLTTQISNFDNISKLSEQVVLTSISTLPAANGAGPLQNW
The data set can be described thus: Binding affinity to human OX2R by radioligand displacement binding assay. (In general: Displacement assays read how much labelled ligand stays bound in the presence of the test substance.)

Data set [3] is described as follows: Aqueous solubility of the compound in Dulbecco's phosphate buffered saline at pH 7.4 by DMSO solution precipitation method. It is filed as physicochemical. Put shortly: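 Solubility in Dulbecco's PBS at pH 7.4, measured at room temperature by precipitation from a DMSO solution.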
In data set [4] the target is T2, Orexin/Hypocretin receptor type 1 (Homo sapiens, UniProt O43613).
T2 sequence (O43613 whole entry): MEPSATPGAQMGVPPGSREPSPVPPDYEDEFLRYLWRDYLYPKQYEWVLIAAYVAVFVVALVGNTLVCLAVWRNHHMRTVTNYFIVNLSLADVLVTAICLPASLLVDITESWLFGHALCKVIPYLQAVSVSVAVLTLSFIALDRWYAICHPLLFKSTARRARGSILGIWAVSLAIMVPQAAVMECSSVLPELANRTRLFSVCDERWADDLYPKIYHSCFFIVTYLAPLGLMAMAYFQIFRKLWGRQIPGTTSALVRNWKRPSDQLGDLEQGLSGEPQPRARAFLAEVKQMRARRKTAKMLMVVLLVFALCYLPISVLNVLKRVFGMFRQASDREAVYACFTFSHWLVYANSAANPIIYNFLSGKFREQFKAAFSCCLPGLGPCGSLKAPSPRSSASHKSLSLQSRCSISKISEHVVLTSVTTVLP
The data set can be described thus: Binding affinity to human OX1R by radioligand displacement binding assay. Put shortly:
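Ki values come from single experiments run in triplicate.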

Data set [5] deals with Mus musculus. Briefly: Sleep promoting activity in C57BL/6NCrlCrlj mouse assessed as reduction in wakefulness time at 30 mg/kg, po administered immediately prior to beginning of dark cycle measured during first 3 hrs after drug administration by electroencephalogram/electromyogram analysis (reference value: 116.7 min). It is filed as functional. Put shortly:
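Male C57BL/6NCrlCrlj mice implanted with EEG/EMG electrodes were dosed orally in 10% Cremophor EL, 5% DMSO in saline just before lights-off (ZT12) and recorded from ZT12 to ZT20. Group sizes were n=6 dosed and n=7 vehicle. Stages were scored by software with blinded visual confirmation; cumulative first-3-h times are mean with SEM. Dunnett's test was run after one-way ANOVA.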

The target of data set [6] is CYP3A (Homo sapiens, UniProt P08684+P20815+P24462+Q9HB55). Briefly: Time dependent inhibition of CYP3A in human liver microsomes assessed as enzyme activity using midazolam as substrate at 10 uM incubated for 30 mins prior to substrate addition for 10 mins by LC-MS/MS analysis. Also on record: scale not given: the % may be the effect or the level left. As to conditions: probe midazolam, read-out: Activity. It is filed as ADME. Put shortly:
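Test compound at 10 μM preincubated 30 min at 37 °C with human liver microsomes (0.2 mg/mL), with or without an NADPH-generating system. Mixture then diluted 10-fold into a marker-substrate cocktail plus NADPH system and incubated 10 min at 37 °C. Midazolam served as the CYP3A probe. Metabolites measured by LC−MS/MS. Result is the residual activity with NADPH relative to without, as % of control.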
In general terms: Liver microsomes are vesicles of endoplasmic reticulum, rich in cytochrome P450 enzymes.

Data set [7] in a line: Activity at P-gp (unknown origin) assessed as corrected flux ratio. To be noted: human. It is filed as ADME. Put shortly: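 Reported as corrected flux ratio, i.e. the MDR1 flux ratio divided by the PK1 flux ratio.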

Experimental findings from ChEMBL document CHEMBL3585325, “Discovery of (1R,2S)-2-{[(2,4-Dimethylpyrimidin-5-yl)oxy]methyl}-2-(3-fluorophenyl)-N-(5-fluoropyridin-2-yl)cyclopropanecarboxamide (E2006): A Potent and Efficacious Oral Orexin Receptor Antagonist” (J Med Chem, 2015) are described below.

A word on the pIC50: it is the IC50 on a negative log10 scale, so that one unit is a factor of ten. The term pKi denotes the Ki on a negative log10 scale, so that one unit is a factor of ten. By solubility (kinetic) is commonly meant the concentration staying in solution when a stock, usually in DMSO, is diluted into the medium.

pIC50, pKi: −log10 of the molar value. Values after ≈ are worked out from the molar mass of the structure shown. Where only a bound is given, the exact number is not on record here.

Voltage-gated inwardly rectifying potassium channel KCNH2, sequence (Q12809 whole entry): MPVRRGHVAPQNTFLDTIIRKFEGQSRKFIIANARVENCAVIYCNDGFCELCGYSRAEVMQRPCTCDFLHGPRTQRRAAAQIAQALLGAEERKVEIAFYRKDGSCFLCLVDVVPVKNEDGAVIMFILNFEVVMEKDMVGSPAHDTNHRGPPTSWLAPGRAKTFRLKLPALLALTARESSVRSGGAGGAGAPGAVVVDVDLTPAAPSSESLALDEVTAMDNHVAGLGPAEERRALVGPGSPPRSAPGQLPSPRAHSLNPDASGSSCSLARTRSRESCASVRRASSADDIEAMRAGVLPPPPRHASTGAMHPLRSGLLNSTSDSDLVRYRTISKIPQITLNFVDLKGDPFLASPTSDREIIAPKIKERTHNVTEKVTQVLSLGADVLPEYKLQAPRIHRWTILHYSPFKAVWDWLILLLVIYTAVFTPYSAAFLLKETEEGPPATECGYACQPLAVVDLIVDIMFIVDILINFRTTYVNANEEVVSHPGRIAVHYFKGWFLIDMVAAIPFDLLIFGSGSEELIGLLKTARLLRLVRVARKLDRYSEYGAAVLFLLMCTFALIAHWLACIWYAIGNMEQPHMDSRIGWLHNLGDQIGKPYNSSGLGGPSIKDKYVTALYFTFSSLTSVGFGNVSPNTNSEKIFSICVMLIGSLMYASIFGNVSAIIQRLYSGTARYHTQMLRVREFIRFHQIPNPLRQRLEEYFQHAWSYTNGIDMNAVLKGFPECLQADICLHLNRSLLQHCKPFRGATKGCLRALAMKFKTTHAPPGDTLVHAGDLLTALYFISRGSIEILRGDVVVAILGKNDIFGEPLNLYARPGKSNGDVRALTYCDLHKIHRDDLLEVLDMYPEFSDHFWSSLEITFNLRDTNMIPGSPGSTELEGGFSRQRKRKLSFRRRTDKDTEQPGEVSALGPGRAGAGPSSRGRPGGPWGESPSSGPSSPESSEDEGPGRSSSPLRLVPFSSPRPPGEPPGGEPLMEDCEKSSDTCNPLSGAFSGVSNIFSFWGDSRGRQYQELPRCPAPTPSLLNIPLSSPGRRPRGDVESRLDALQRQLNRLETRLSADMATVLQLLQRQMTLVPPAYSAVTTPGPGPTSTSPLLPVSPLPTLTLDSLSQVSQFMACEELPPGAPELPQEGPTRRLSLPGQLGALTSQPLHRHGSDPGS

In data set [1], `Cc1ncc(OC[C@@]2(c3ccccc3)C[C@H]2C(=O)Nc2ccc(F)cn2)c(C)n1` had a pIC50 of 5.11. Moreover, the pKi in data set [2] is 8.15; in data set [4], 6.86. The compound further had a kinetic solubility in data set [3] of 92 µM (≈ 36.1 µg/mL). In addition, the Time in data set [5] worked out at 72.3 min. Besides, the activity at 10 min, 10 µM in data set [6] amounted to 87%. Moreover, in data set [7], the Ratio stood at 1.7.
Turning to `Cc1ncc(OC[C@@]2(c3cccc(F)c3)C[C@H]2C(=O)Nc2cc(C)c(F)cn2)c(C)n1`, the pIC50 in data set [1] was < 5.00. The figures for the pKi in data set [2] and in data set [4] were 8.40 and 8.70, respectively. In data set [3], the solubility (kinetic) was determined as 46 µM (≈ 19.5 µg/mL). In addition, the activity at 10 min, 10 µM in data set [6] came out at 83%. For the same compound, the Ratio in data set [7] came out at 1.4.
Turning to `Cc1ncc(OC[C@@]2(c3ccccc3)C[C@H]2C(=O)Nc2ccc(Cl)cn2)c(C)n1`, the pKi in data set [2] was 8.70; in data set [4] it was 7.41. In data set [5], the Time came out at 68.2 min. Further, in data set [6], the activity at 10 min, 10 µM was 88%. For the same compound, the Ratio in data set [7] was found to be 1.3.
On to `Cc1ncc(OC[C@@]2(c3ccc(F)c(F)c3)C[C@H]2C(=O)Nc2ccc(F)cn2)c(C)n1`, for which the pKi in data set [2] is 8.40; in data set [4], 7.85. In data set [6], the activity at 10 min, 10 µM worked out at 75%.
As to `Cc1nn(C)cc1OCC1(c2ccccc2)CC1C(=O)Nc1ccc(C#N)cn1` (racemic), the pKi in data set [2] is 6.69; in data set [4], < 5.70. In addition, in data set [3], the kinetic solubility is 85 µM (≈ 32.9 µg/mL). Moreover, the activity at 10 min, 10 µM in data set [6] was 85%.
In data set [1], `Cc1ncc(OC[C@@]2(c3ccc(F)cc3)C[C@H]2C(=O)Nc2ccc(F)cn2)c(C)n1` gave a pIC50 of 5.66. Moreover, the pKi in data set [2] was 8.10; in data set [4], 7.41. In addition, the activity at 10 min, 10 µM in data set [6] is 85%. Further, in data set [7], the Ratio came to 1.3.
Consider `Cc1ncc(OC[C@@]2(c3ccccc3)C[C@H]2C(=O)Nc2cc(C)c(F)cn2)c(C)n1`, for which the pKi is 8.40 in data set [2] and 8.22 in data set [4]. The compound further showed a kinetic solubility in data set [3] of 51 µM (≈ 20.7 µg/mL). Also, in data set [5], the Time is on record as 67.1 min. Besides, the activity at 10 min, 10 µM in data set [6] was determined as 89%.
For `Cc1ccc(NC(=O)[C@@H]2C[C@@]2(COc2cnc(C)nc2C)c2ccccc2)nc1`, the pKi was 7.47 in data set [2] and 6.91 in data set [4]. In addition, the activity at 10 min, 10 µM in data set [6] turned out to be 22%. For the same compound, the Ratio in data set [7] came to 1.3.
Take `Cc1ccc(OCC2(c3ccccc3)CC2C(=O)Nc2ccc(C#N)cn2)c(C)n1` (racemic): the pKi in data set [2] was 6.65; in data set [4], 6.03. The kinetic solubility in data set [3] stood at 22 µM (≈ 8.77 µg/mL). The activity at 10 min, 10 µM in data set [6] was 34%.
In the case of `Cc1ncc(OC[C@@]2(c3ccccc3)C[C@H]2C(=O)Nc2ccncc2)c(C)n1`, the pKi in data set [2] is 6.79; in data set [4], 5.80. Moreover, in data set [6], the activity at 10 min, 10 µM came out at 110%. In data set [7], the Ratio came out at 6.
For the compound `Cc1ccnc(NC(=O)[C@@H]2C[C@@]2(COc2cnc(C)nc2C)c2ccccc2)c1`, the pKi in data set [2] was 7.54; in data set [4] it was 6.65. For the same compound, the activity at 10 min, 10 µM in data set [6] is 90%. Besides, the Ratio in data set [7] turned out to be 1.5.
Turning to `CCn1cc(OC[C@]2(c3ccccc3)C[C@@H]2C(=O)Nc2ccc(C#N)cn2)c(C)n1`, the pKi in data set [2] and in data set [4] was < 5.70 throughout.
In the case of `CCn1cc(OCC2(c3ccccc3)CC2C(=O)Nc2ccc(C#N)cn2)c(C)n1` (racemic), the values for the pKi in data set [2] and in data set [4] were 8.00 and 6.41, respectively. In data set [3], this compound yielded a kinetic solubility of 78 µM (≈ 31.3 µg/mL). Also, in data set [6], the activity at 10 min, 10 µM worked out at 84%. For the same compound, in data set [7], the Ratio turned out to be 1.5.
For `COCc1nc(C)ncc1OC[C@@]1(c2ccccc2)C[C@H]1C(=O)Nc1ccc(C#N)cn1`, in that order: 8.05, 7.37, 93 µM (≈ 39.9 µg/mL), 92% and 4.
For `COc1cc(NC(=O)[C@@H]2C[C@@]2(COc2cnc(C)nc2C)c2ccccc2)ncc1F`, the pKi in data set [2] is 8.22; in data set [4], 8.52. The activity at 10 min, 10 µM in data set [6] was determined as 86%. Besides, the Ratio in data set [7] stood at 1.6.
For `Cc1ncc(OC[C@@]2(c3ccccc3)C[C@H]2C(=O)Nc2cccc(F)n2)c(C)n1`, in that order: 7.25, 6.86, 94% and 1.4.
For the compound `CCn1cc(OC[C@@]2(c3ccccc3)C[C@H]2C(=O)Nc2ccc(C#N)cn2)c(C)n1`, the results for the pKi in data set [2] and in data set [4] were 8.10 and 6.77, respectively. In data set [3], this compound displayed a solubility (kinetic) of 64 µM (≈ 25.7 µg/mL). Further, in data set [6], the activity at 10 min, 10 µM was found to be 93%. Moreover, the Ratio in data set [7] was found to be 0.9.
Take `Cc1ncc(OC[C@@]2(c3ccccc3)C[C@H]2C(=O)Nc2ccccn2)c(C)n1`: the pKi in data set [2] is 7.10; in data set [4], 5.99. Besides, the activity at 10 min, 10 µM in data set [6] turned out to be 99%. For the same compound, the Ratio in data set [7] is 1.9.
The compound `Cc1ncc(OC[C@@]2(c3ccccc3F)C[C@H]2C(=O)Nc2ccc(F)cn2)c(C)n1` showed a pIC50 in data set [1] of 5.23. Further, the pKi in data set [2] is 7.77; in data set [4], 7.09. Besides, the activity at 10 min, 10 µM in data set [6] was found to be 77%. Moreover, the Ratio in data set [7] is given as 1.4.
Consider `Cc1ncc(OC[C@@]2(c3ccccc3)C[C@H]2C(=O)Nc2ccc(C#N)cn2)c(C)n1`, for which the pKi in data set [2] was 7.31; in data set [4] it was 5.60. The compound further gave a kinetic solubility in data set [3] of 80 µM (≈ 32 µg/mL). Moreover, the activity at 10 min, 10 µM in data set [6] was determined as 96%. For the same compound, the Ratio in data set [7] stood at 2.7.
The corresponding values for `Cc1cnc(OC[C@@]2(c3ccccc3)C[C@H]2C(=O)Nc2ccc(C#N)cn2)c(C)n1` are 7.68, 7.14, 47 µM (≈ 18.8 µg/mL), 97% and 1.3.
The compound `Cc1ncc(OC[C@@]2(c3cc(F)cc(F)c3)C[C@H]2C(=O)Nc2ccc(F)cn2)c(C)n1` gave a pIC50 in data set [1] of 5.32. Also, the pKi was 8.52 in data set [2] and 8.15 in data set [4]. Besides, the activity at 10 min, 10 µM in data set [6] turned out to be 62%. In addition, the Ratio in data set [7] is 1.5.
With `Cc1cc(OCC2(c3ccccc3)CC2C(=O)Nc2ccc(C#N)cn2)cc(C)n1` (racemic), the pKi in data set [2] and in data set [4] was < 5.70 each time. Besides, the activity at 10 min, 10 µM in data set [6] came to 94%.
On to `CCc1nc(C)ncc1OC[C@@]1(c2ccccc2)C[C@H]1C(=O)Nc1ccc(C#N)cn1`, for which the pKi was 8.15 in data set [2] and 6.92 in data set [4]. The solubility (kinetic) in data set [3] was 44 µM (≈ 18.2 µg/mL). The activity at 10 min, 10 µM in data set [6] is 91%. Moreover, in data set [7], the Ratio was 2.1.
As to `Cc1ncc(OC[C@@]2(c3ccccc3)C[C@H]2C(=O)Nc2cccnc2)c(C)n1`, the pKi is 7.30 in data set [2] and 6.41 in data set [4]. The activity at 10 min, 10 µM in data set [6] is 104%. Moreover, the Ratio in data set [7] is 4.4.
